Results reported in ChEMBL document CHEMBL3244146, “Pyranenamines: a new series of antiallergic compounds” (1979).

Columns and labels:
[1] = Antiallergic activity in passively sensitized rhesus monkey lungs assessed as inhibition of antigen-induced histamine release at 1 x 10^-4 M by fluorometric analysis relative to control; type: functional, Macaca mulatta, Lung
Procedure, shortened: (§1)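 Passively sensitized fragmented lung from a young adult male rhesus monkey, challenged with IgE-antihuman IgE; histamine release measured fluorometrically and SRS-A estimated by guinea pig ileum bioassay; inhibition relative to control; replicates given as number of separate lung preparations.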

[2] = Antiallergic activity in passively sensitized rhesus monkey lungs assessed as inhibition of antigen-induced histamine release at 1 x 10^-5 M by fluorometric analysis relative to control; type: functional, Macaca mulatta, Lung; procedure, shortened: as §1
[3] = Antiallergic activity in passively sensitized rhesus monkey lungs assessed as inhibition of antigen-induced slow reacting substance of anaphylaxis release at 1 x 10^-4 M relative to control; type: functional, Macaca mulatta, Lung; procedure, shortened: as §1
[4] = Antiallergic activity in passively sensitized rhesus monkey lungs assessed as inhibition of antigen-induced slow reacting substance of anaphylaxis release at 1 x 10^-5 M relative to control; type: functional, Macaca mulatta, Lung; procedure, shortened: as §1
[5] = test system: Rattus norvegicus; assay: Antiallergic activity in iv dosed rat assessed as inhibition of egg albumin-induced passive cutaneous anaphylaxis treated for 30 secs followed by egg albumin-challenge measured after 30 mins; type: functional; details: 0.5 h, read-out: ID50 (the source's name)
[6] = test system: Rattus norvegicus; assay: Antiallergic activity in po dosed rat assessed as inhibition of egg albumin-induced passive cutaneous anaphylaxis treated for 15 mins followed by egg albumin-challenge measured after 30 mins; type: functional; details: read-out: ID50 (the source's name)
Procedure, shortened: (§2)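 Oral PCA in rats: intradermal antiserum at four back sites (dose giving ~12×12 mm wheal), compound po 48 h later, 15 min before iv challenge with 0.5 mL saline containing 5 mg Evans blue plus 5 mg egg albumin; skin bluing read 30 min after challenge on two axes per wheal; six rats per dose versus ≥6 vehicle controls; percent inhibition from mean wheal size, one-sided t test.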

[7] = test system: Rattus norvegicus; assay: Antiallergic activity in rat assessed as inhibition of egg albumin-induced passive cutaneous anaphylaxis at 25 mg/kg, po treated for 15 mins followed by egg albumin-challenge measured after 30 mins relative to control; type: functional; procedure, shortened: as §2
[8] = test system: Rattus norvegicus; assay: Antiallergic activity in rat assessed as inhibition of egg albumin-induced passive cutaneous anaphylaxis at 50 mg/kg, po treated for 15 mins followed by egg albumin-challenge measured after 30 mins relative to control; type: functional; procedure, shortened: as §2
[9] = test system: Rattus norvegicus; assay: Antiallergic activity in rat assessed as inhibition of egg albumin-induced passive cutaneous anaphylaxis at 10 mg/kg, iv treated for 30 secs followed by egg albumin-challenge measured after 30 mins relative to control; type: functional; details: 0.5 h
[10] = test system: Rattus norvegicus; assay: Antiallergic activity in rat assessed as inhibition of egg albumin-induced passive cutaneous anaphylaxis at 5 mg/kg, iv treated for 30 secs followed by egg albumin-challenge measured after 30 mins relative to control; type: functional; details: 0.5 h
[11] = test system: Lung; assay: Antiallergic activity in passively sensitized albino rat lungs assessed as inhibition of antigen-induced histamine release at 2.7 x 10^-4 M by fluorometric analysis relative to control; type: functional
Procedure, shortened: (§3)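 Fragmented lung from adult male Charles River albino rats, passively sensitized, then antigen-challenged with compound present; released histamine measured fluorometrically; inhibition reported relative to control, with replicate count given as number of separate lung preparations.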

[12] = test system: Lung; assay: Antiallergic activity in passively sensitized albino rat lungs assessed as inhibition of antigen-induced histamine release at 5.3 x 10^-5 M by fluorometric analysis relative to control; type: functional; procedure, shortened: as §3
[13] = Antiallergic activity in passively sensitized rhesus monkey lungs assessed as inhibition of antigen-induced histamine release at 1.3 x 10^-3 M by fluorometric analysis relative to control; type: functional, Macaca mulatta, Lung; procedure, shortened: as §1
[14] = Antiallergic activity in passively sensitized rhesus monkey lungs assessed as inhibition of antigen-induced histamine release at 2.7 x 10^-4 M by fluorometric analysis relative to control; type: functional, Macaca mulatta, Lung; procedure, shortened: as §1
[15] = Antiallergic activity in passively sensitized rhesus monkey lungs assessed as inhibition of antigen-induced histamine release at 5.3 x 10^-5 M by fluorometric analysis relative to control; type: functional, Macaca mulatta, Lung; procedure, shortened: as §1
[16] = Antiallergic activity in passively sensitized rhesus monkey lungs assessed as inhibition of antigen-induced slow reacting substance of anaphylaxis release at 1.3 x 10^-3 M relative to control; type: functional, Macaca mulatta, Lung; procedure, shortened: as §1
[17] = Antiallergic activity in passively sensitized rhesus monkey lungs assessed as inhibition of antigen-induced slow reacting substance of anaphylaxis release at 2.7 x 10^-4 M relative to control; type: functional, Macaca mulatta, Lung; procedure, shortened: as §1
[18] = Antiallergic activity in passively sensitized rhesus monkey lungs assessed as inhibition of antigen-induced slow reacting substance of anaphylaxis release at 5.3 x 10^-5 M relative to control; type: functional, Macaca mulatta, Lung; procedure, shortened: as §1
[19] = test system: Lung; assay: Antiallergic activity in passively sensitized albino rat lungs assessed as inhibition of antigen-induced histamine release at 1.3 x 10^-3 M by fluorometric analysis relative to control; type: functional; procedure, shortened: as §3

CC(=O)C1=C(O)/C(=C(\C)Nc2cc(N)cc(O)c2)C(=O)OC1=O.Cl
inhibition (INH) [1]: 24%
inhibition (INH) [2]: -0.7%
inhibition (INH) [3]: 18%
inhibition (INH) [4]: 5%
ED50 [5]: 0.5 mg/kg
ED50 [6]: 8 mg/kg

CC(=O)Nc1cc(O)cc(N/C(C)=C2\C(=O)OC(=O)C(C(C)=O)=C2O)c1
inhibition (INH) [1]: 57%
inhibition (INH) [2]: 17%
inhibition (INH) [3]: 22%
inhibition (INH) [4]: 6%
ED50 [5]: 0.02 mg/kg
inhibition in vivo at 25 mg/kg [7]: 2%

CC(=O)Nc1cc(N)cc(N/C(C)=C2\C(=O)OC(=O)C(C(C)=O)=C2O)c1
inhibition (INH) [1]: 17%
inhibition (INH) [3]: 8%
ED50 [5]: 0.1 mg/kg
inhibition in vivo at 25 mg/kg [7]: 11%

CCC(=O)Nc1cc(NC(=O)CC)cc(N/C(C)=C2\C(=O)OC(=O)C(C(C)=O)=C2O)c1
ED50 [5]: 0.003 mg/kg
inhibition in vivo at 50 mg/kg [8]: 14%

CCCC(=O)Nc1cc(NC(=O)CCC)cc(N/C(C)=C2\C(=O)OC(=O)C(C(C)=O)=C2O)c1
ED50 [5]: 0.05 mg/kg
inhibition in vivo at 25 mg/kg [7]: 7%

CCOC(=O)Nc1cc(NC(=O)OCC)cc(N/C(C)=C2\C(=O)OC(=O)C(C(C)=O)=C2O)c1
ED50 [5]: 0.25 mg/kg
inhibition in vivo at 25 mg/kg [7]: -18%

CCOC(=O)C(=O)Nc1cc(NC(=O)C(=O)OCC)cc(N/C(C)=C2\C(=O)OC(=O)C(C(C)=O)=C2O)c1
ED50 [5]: 0.03 mg/kg
ED50 [6]: 6.5 mg/kg

CC(=O)C1=C(O)/C(=C(\C)Nc2cc(NC(=O)C(=O)O)cc(NC(=O)C(=O)O)c2)C(=O)OC1=O
ED50 [5]: 0.05 mg/kg
ED50 [6]: 19 mg/kg

CC(=O)C1=C(O)/C(=C(\C)Nc2cc(NS(C)(=O)=O)cc(NS(C)(=O)=O)c2)C(=O)OC1=O
ED50 [5]: 0.3 mg/kg
inhibition in vivo at 50 mg/kg [8]: 9%

CC(=O)C1=C(O)/C(=C(\C)Nc2cc(O)c(O)c(O)c2)C(=O)OC1=O
ED50 [5]: 0.4 mg/kg
inhibition in vivo at 25 mg/kg [7]: -3%

CC(=O)C1=C(O)/C(=C(\C)Nc2c(Cl)cccc2Cl)C(=O)OC1=O
inhibition in vivo at 10 mg/kg [9]: 3%

CC(=O)C1=C(O)/C(=C(\C)Nc2cc(O)ccc2N)C(=O)OC1=O
inhibition in vivo at 5 mg/kg [10]: 47%

COc1ccc(N(C)/C(C)=C2\C(=O)OC(=O)C(C(C)=O)=C2O)cc1
inhibition in vivo at 5 mg/kg [10]: 37%

CC(=O)C1=C(O)/C(=C(\C)N(C)c2ccc(O)cc2)C(=O)OC1=O
inhibition in vivo at 5 mg/kg [10]: 42%

CC(=O)C1=C(O)/C(=C(\C)N)C(=O)OC1=O
inhibition in vivo at 5 mg/kg [10]: 17%

CCC(=O)c1c(O)oc(=O)c(C(=O)CC)c1O
inhibition in vivo at 10 mg/kg [9]: 39%

CCCC(=O)c1c(O)oc(=O)c(C(=O)CCC)c1O
inhibition in vivo at 10 mg/kg [9]: 3%

CCCCC(=O)c1c(O)oc(=O)c(C(=O)CCCC)c1O
inhibition in vivo at 10 mg/kg [9]: 69%

CC(C)CC(=O)c1c(O)oc(=O)c(C(=O)CC(C)C)c1O
inhibition in vivo at 10 mg/kg [9]: 23%

CCCCCCC(=O)c1c(O)oc(=O)c(C(=O)CCCCCC)c1O
inhibition in vivo at 10 mg/kg [9]: 27%

O=C([O-])c1cc(=O)c2c(OCC(O)COc3cccc4oc(C(=O)[O-])cc(=O)c34)cccc2o1.[Na+].[Na+] [CROMOLYN SODIUM]
inhibition (INH) [11]: 47%
inhibition (INH) [12]: 32%
inhibition (INH) [13]: 54%
inhibition (INH) [14]: 37%
inhibition (INH) [15]: 11%
inhibition (INH) [16]: 27%
inhibition (INH) [17]: 36%
inhibition (INH) [18]: 24%
ED50 [5]: 0.9 mg/kg
inhibition (INH) [19]: 56%
